The values that follow come from ChEMBL document CHEMBL5252636, “Host-guest binding of tetracationic cyclophanes to photodynamic agents inhibits posttreatment phototoxicity and maintains antitumour efficacy” (RSC Med Chem, 2023).

Active and inactive are the calls of the source. The calls are words filed in the database; no cut-off is given here.

A short description of data set [1]: Hemolytic activity in rat RBC assessed as hemolysis up to 100 microg/ml measured after 1 hr. In kind it is toxicity, cell-based, Erythrocyte. Conditions: red blood cells, up to 100 µg/mL, read-out: Activity. In a few lines:
(§1)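 Erythrocytes from Sprague Dawley rat or human O-type were used as a 5% (v/v) suspension in normal saline. They were incubated with compound (final 0–100 µg/mL) at 37 °C for 1 h, then centrifuged at 3000 rpm for 10 min at 4 °C. Hemoglobin in the supernatant was read at 545 nm. Saline served as 0% and deionized water as 100% hemolysis.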

Data set [2] in a line: Hemolytic activity in human RBC assessed as hemolysis up to 100 microg/ml measured after 1 hr. Conditions: red blood cells, up to 100 µg/mL, read-out: Activity. The data set is classed as toxicity, cell-based, Erythrocyte. In a few lines: as §1
The subject of data set [3] is L02. Kind of data set: Cytotoxicity against human L02 cells assessed as reduction in cell viability up to 100 microg/ml incubated for 24 hrs by MTT assay. The data set is classed as toxicity, cell-based. The settings on record: l02, 24 h, up to 100 µg/mL, in the assay text read “CCK-8 assay” for “MTT assay”. In a few lines:
(§2)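 CCK-8 viability assay. H9C2 cells were grown in DMEM with 10% FBS, and L02 cells in 1640 medium with 20% FBS, both at 37 °C in 5% CO₂. Cells were seeded at 1×10^4 per well, allowed to adhere for 24 h, then exposed to 0–100 µg/mL for 24 h. CCK-8 was added for 1 h and A450 read. Viability is expressed as % of untreated cells; six independent experiments.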
(Formazan colour is commonly taken as a measure of viable cells.)

The subject of data set [4] is H9c2. Nature of the data set: Cytotoxicity against rat H9c2 cells assessed as reduction in cell viability up to 100 microg/ml incubated for 24 hrs by MTT assay. The data set is classed as toxicity, cell-based. Conditions: h9c2, 24 h, up to 100 µg/mL, in the assay text read “CCK-8 assay” for “MTT assay”. In a few lines:
as §2

Data set [5] can be described thus: Phototoxicity in laser irradiated BALB/c mouse implanted with mouse B16-F10 cells assessed as pathological changes in kidney at 4 mg/kg, sc administered for 3 days followed by sunlight irradiation for 0.5 hr and […] by H and E staining based analysis. In kind it is toxicity, organism-based. Conditions: in vivo, iv, in the assay text read “iv administered” for “sc administered”. Summed up: (§3)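 Female nude BALB/c mice, 7–8 weeks old, received 1×10^5 B16F10 cells s.c. on the right front back (n=8). At ~20 mm³, mice got Photofrin 4.0 mg/kg i.v. and were kept dark for 24 h. Tumours were then lit with a 635 nm laser (145 mW/cm², 7 min), followed within 30 min by compound 4.0 mg/kg i.v. On day 3 came a solar simulator (100 mW/cm², 30 min). Tumour volume (L×W²/2) was measured daily, skin imaged every 2 days, and H&E done on day 13.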

Data set [6] in a line: Phototoxicity in laser irradiated BALB/c mouse implanted with mouse B16-F10 cells assessed as hair follicle enlargement at 4 mg/kg, sc administered for 3 days followed by sunlight irradiation for 0.5 hr and […] by H and E staining based analysis. The data set is classed as toxicity, organism-based. The settings on record: in vivo, iv, in the assay text read “iv administered” for “sc administered”. Summed up: as §3

Data set [7] in a line: Phototoxicity in laser irradiated BALB/c mouse implanted with mouse B16-F10 cells assessed as epidermal thickening at 4 mg/kg, sc administered for 3 days followed by sunlight irradiation for 0.5 hr and […] by H and E staining based analysis. The data set is classed as toxicity, organism-based. Conditions: in vivo, iv, in the assay text read “iv administered” for “sc administered”. Summed up: as §3

For data set [8], the system named is B16-F10. Nature of the data set: Antitumor activity against mouse B16-F10 cells implanted BALB/c mouse assessed as reduction in size at 4 mg/kg.
The nature of data set [9]: Phototoxicity in laser irradiated BALB/c mouse implanted with mouse B16-F10 cells at 2 mg/kg, followed by sunlight irradiation for 24 hr. Conditions: in vivo, 96 h.
The nature of data set [10]: Phototoxicity in laser irradiated BALB/c mouse implanted with mouse B16-F10 cells at 2 mg/kg, followed by sunlight irradiation for 24 hr in presence of dopamine. The settings on record: in vivo, 96 h.
The subject of data set [11] is B16-F10. Nature of the data set: Antitumor activity against mouse B16-F10 cells implanted BALB/c mouse assessed as increase in tumor cell apoptosis at 4 mg/kg, iv by tunel staining based immunohistochemical analysis.
A short description of data set [12]: Phototoxicity in laser irradiated BALB/c mouse implanted with mouse B16-F10 cells assessed as skin injury at 4 mg/kg, followed by sunlight irradiation for 0.5 hr and measured on day 11. Conditions: in vivo, 264 h.
The nature of data set [13]: Phototoxicity in laser irradiated BALB/c mouse implanted with mouse B16-F10 cells assessed as increase in tumor volume at 4 mg/kg, followed by sunlight irradiation for 0.5 hr and measured on day 13. Conditions: in vivo, 312 h.
Data set [14] in a line: Phototoxicity in laser irradiated BALB/c mouse implanted with mouse B16-F10 cells assessed as pathological changes in skin at 4 mg/kg, followed by sunlight irradiation for 0.5 hr and measured on day 3 by H and E staining based analysis. The settings on record: in vivo.
Data set [15] can be described thus: Phototoxicity in laser irradiated BALB/c mouse implanted with mouse B16-F10 cells assessed as pathological changes in lung at 4 mg/kg, followed by sunlight irradiation for 0.5 hr and measured on day 3 by H and E staining based analysis. The settings on record: in vivo.
Data set [16] in a line: Water solubility of compound. The data set is classed as physicochemical.

`[Cl-].[Cl-].[Cl-].[Cl-].c1cc2ccc1C[n+]1ccc(cc1)-c1ccc3cc(ccc3c1)-c1cc[n+](cc1)Cc1ccc(cc1)C[n+]1ccc(cc1)-c1ccc3cc(ccc3c1)-c1cc[n+](cc1)C2`: the hemolysis at 1 h in data set [1] and in data set [2] was at most 5% each time. Also, the Activity entry is given as “>= 90%” in data set [3]; “>= 90%” in data set [4]; 66% in data set [5]; “Non-Toxic” in data set [6]; “Non-Toxic” in data set [7]; 26 mm3 in data set [8]. Further, the Activity entry in data set [9] is recorded as “Non-Toxic”; in data set [10], “Non-Toxic”; in data set [12], “Non-Toxic”; in data set [13], 1344 mm3; in [14], 67%; in data set [15] it was 41%. Further, the result in data set [11] was Active.

As usually defined, the solubility is how much of the substance goes into solution per volume. On to `C[n+]1ccc(-c2ccc(-c3cc[n+](C)cc3)c3ccccc23)cc1.[Cl-].[Cl-]`, for which the solubility in data set [16] came out at 13.1 mM.

As to `C[n+]1ccc(-c2cccc3c(-c4cc[n+](C)cc4)cccc23)cc1.[Cl-].[Cl-]`, the solubility in [16] was found to be 20.7 mM.

`C[n+]1ccc(-c2ccc3cc(-c4cc[n+](C)cc4)ccc3c2)cc1.[Cl-].[Cl-]` had a solubility in data set [16] of 3.5 mM.
